Measurements taken from article PMC6294321 (Molecular cell, 2018).
Substitutions are numbered along the chain they refer to. Where no end group is shown, it is not given here.

Tests used:
[1] = molecular target: T1, GST-tagged KLHDC2 (kelch repeat domain, WT) (Homo sapiens, UniProt Q9Y2U9); assay: AlphaScreen competition assay, wild type KLHDC2; format: binding; conditions: USP1 vs SelK 8 aa peptide
T1 sequence (Q9Y2U9 1-362): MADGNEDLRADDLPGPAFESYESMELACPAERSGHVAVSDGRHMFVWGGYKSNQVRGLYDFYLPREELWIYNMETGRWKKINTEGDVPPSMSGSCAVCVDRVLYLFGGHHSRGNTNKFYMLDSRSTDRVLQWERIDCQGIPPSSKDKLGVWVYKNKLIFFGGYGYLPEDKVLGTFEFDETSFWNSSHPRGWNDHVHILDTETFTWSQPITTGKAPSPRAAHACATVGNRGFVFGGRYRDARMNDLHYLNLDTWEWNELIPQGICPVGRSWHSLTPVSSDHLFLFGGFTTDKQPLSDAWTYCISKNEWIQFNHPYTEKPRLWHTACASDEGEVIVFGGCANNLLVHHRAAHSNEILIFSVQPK
Procedure, shortened: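 Human KLHDC2 kelch domain (aa 1–362), GST-tagged, was expressed in baculovirus-infected Hi5 cells. It was purified by glutathione agarose, Q Sepharose and Superdex-200. The assay used 0.12 nM protein on anti-GST acceptor beads and 1.7 nM biotinylated 12 aa SelK peptide on streptavidin donor beads, 5 μg/ml beads. Buffer: HEPES pH 7.5, NaCl, TCEP, Tween-20, BSA. Competitor peptides ran 2 nM–3 mM, in triplicate; IC50 by non-linear fitting.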

[2] = molecular target: GST-KLHDC2 R241K (kelch repeat domain) (human) (UniProt Q9Y2U9); assay: AlphaScreen or HTRF
[3] = molecular target: GST-KLHDC2 (kelch repeat domain, amino acid 1-362) (human) (UniProt Q9Y2U9); assay: AlphaScreen or HTRF
[4] = molecular target: T2, GST-KLHDC2 (kelch repeat domain, amino acid 1-362) (human, UniProt Q9Y2U9 1-362); assay: AlphaScreen or HTRF
T2 sequence (looked up): T1 sequence (Q9Y2U9 1-362)

[5] = molecular target: T3, GST-KLHDC2 R241K (kelch repeat domain) (human, UniProt Q9Y2U9 1-362, R241K); assay: AlphaScreen or HTRF
T3 sequence (looked up): T1 sequence (Q9Y2U9 1-362) with R241K

[6] = molecular target: T2, GST-KLHDC2 (kelch repeat domain, amino …); assay: BLI

EAIGLLGG-OH [USP1-NTD degron peptide] was tested. Which “fold lower potency/affinity vs SelK” value [1] did it give?
The value was “about 7 fold”.

What does the source list for 8 aa USP1-NTD C-end degron peptide?
IC50 [2]: 62600 nM; IC50 [3]: 69.5 nM

Which Kd [3] does the source give for “diglycine (2 aa SelK degron peptide, label-free)” here?
Its Kd is 360000 nM.

LRGPSPPPMAGG (peptide, UniProt Q9Y6D0 80-91, looked up) [12 aa SelK degron peptide (label-free)] was tested. Which IC50 [4] did it give?
Its IC50 is roughly 3 nM.

SPPPMAGG (peptide, UniProt Q9Y6D0 84-91, looked up) [8 aa SelK C-end degron peptide (label-free, wild type)] was tested. Which IC50 [5] did it give?
The IC50 was 5900 nM.

For LRGPSPPPMAGG (peptide, UniProt Q9Y6D0 80-91, looked up, also: biotin, position not given here) [biotinylated 12 aa SelK degron peptide], which Kd [6] is on record?
The Kd was roughly 4 nM.

Does PPMAGG (peptide, UniProt Q9Y6D0 86-91, looked up) [6 aa SelK degron peptide (label-free)] bind [4]?
Result: binds

For SPPPMAGG-NH2 (peptide, UniProt Q9Y6D0 84-91, looked up) [8 aa SelK degron peptide, C-terminally amidated], which “fold decrease in affinity against the unmodified 8 aa peptide” value [4] is on record?
The value was roughly 1000 fold.
